Test results taken from ChEMBL document CHEMBL1153061, “Synergism of virtual screening and medicinal chemistry: identification and optimization of allosteric antagonists of metabotropic glutamate receptor 1” (Bioorg Med Chem, 2009).
Calls of active or inactive are those of the source. The rule behind the calls is not given here.

Key:
[1] = target: T1, Metabotropic glutamate receptor 1 (Rattus norvegicus, UniProt P23385); assay: Displacement of [3H]E-3-(2-chloro-8-methylquinolin-3-yl)-1-(thiophen-2-yl)prop-2-en-1-one from mGluR1 in rat cerebellar membrane after 14 to 16 hrs by scintillation counting; format: cell membranes, Cerebellum
Rattus norvegicus = species: Rattus norvegicus; assay: Selectivity ratio of Ki for mGluR5 in rat cortical membrane to Ki for mGluR1 in rat cerebellar membrane; format: cell membranes
[2] = target: Metabotropic glutamate receptor 5 (Rattus norvegicus, UniProt P31424); assay: Displacement of [3H]MPEP from mGluR5 in rat cortical membrane after 60 mins by liquid scintillation counting; format: cell membranes
Summary of the method: (§1)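 Rat cortical membranes, 125–250 µg protein, incubated with 5 nM [3H]-MPEP (50.2 Ci/mmol) and varying concentrations of test agent. Filters rinsed, and bound radioactivity counted by liquid scintillation.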

[3] = target: T1, Metabotropic glutamate receptor 1; assay: Allosteric antagonist activity at mGluR1 in Sprague-Dawley rat cerebellar granule cells assessed as accumulation of [3H]inositol phosphate by liquid scintillation counting; format: functional
Summary of the method: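 Cerebellar granule cells from P8 Sprague Dawley rats grown in BEM with 10% foetal calf serum and 2 mM glutamine. At 6 DIV switched to inositol-free DMEM with [3H]-myo-inositol (0.5 µCi/100 µl/well) for 48 h. Cells preincubated 15 min at 37 °C in Locke's buffer (20 mM LiCl, pH 7.4), then 45 min with agonists/test ligands. Lysed with 0.1 M HCl 10 min on ice. Inositol phosphates isolated on formate columns, eluted with 1 M ammonium formate/0.1 M formic acid, counted by liquid scintillation.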

[4] = target: Metabotropic glutamate receptor 5 (Rattus norvegicus) (UniProt P31424); assay: Binding affinity to GluR5 in rat cortical membrane up to 10 uM; format: cell membranes; summary of the method: as §1
[5] = target: Metabotropic glutamate receptor 1 (Homo sapiens, UniProt Q13255); assay: Binding affinity to human GluR1 by FLIPR assay
[6] = Solubility in water; format: physicochemical; conditions: buffer

Metabotropic glutamate receptor 5, sequence (P31424 whole entry): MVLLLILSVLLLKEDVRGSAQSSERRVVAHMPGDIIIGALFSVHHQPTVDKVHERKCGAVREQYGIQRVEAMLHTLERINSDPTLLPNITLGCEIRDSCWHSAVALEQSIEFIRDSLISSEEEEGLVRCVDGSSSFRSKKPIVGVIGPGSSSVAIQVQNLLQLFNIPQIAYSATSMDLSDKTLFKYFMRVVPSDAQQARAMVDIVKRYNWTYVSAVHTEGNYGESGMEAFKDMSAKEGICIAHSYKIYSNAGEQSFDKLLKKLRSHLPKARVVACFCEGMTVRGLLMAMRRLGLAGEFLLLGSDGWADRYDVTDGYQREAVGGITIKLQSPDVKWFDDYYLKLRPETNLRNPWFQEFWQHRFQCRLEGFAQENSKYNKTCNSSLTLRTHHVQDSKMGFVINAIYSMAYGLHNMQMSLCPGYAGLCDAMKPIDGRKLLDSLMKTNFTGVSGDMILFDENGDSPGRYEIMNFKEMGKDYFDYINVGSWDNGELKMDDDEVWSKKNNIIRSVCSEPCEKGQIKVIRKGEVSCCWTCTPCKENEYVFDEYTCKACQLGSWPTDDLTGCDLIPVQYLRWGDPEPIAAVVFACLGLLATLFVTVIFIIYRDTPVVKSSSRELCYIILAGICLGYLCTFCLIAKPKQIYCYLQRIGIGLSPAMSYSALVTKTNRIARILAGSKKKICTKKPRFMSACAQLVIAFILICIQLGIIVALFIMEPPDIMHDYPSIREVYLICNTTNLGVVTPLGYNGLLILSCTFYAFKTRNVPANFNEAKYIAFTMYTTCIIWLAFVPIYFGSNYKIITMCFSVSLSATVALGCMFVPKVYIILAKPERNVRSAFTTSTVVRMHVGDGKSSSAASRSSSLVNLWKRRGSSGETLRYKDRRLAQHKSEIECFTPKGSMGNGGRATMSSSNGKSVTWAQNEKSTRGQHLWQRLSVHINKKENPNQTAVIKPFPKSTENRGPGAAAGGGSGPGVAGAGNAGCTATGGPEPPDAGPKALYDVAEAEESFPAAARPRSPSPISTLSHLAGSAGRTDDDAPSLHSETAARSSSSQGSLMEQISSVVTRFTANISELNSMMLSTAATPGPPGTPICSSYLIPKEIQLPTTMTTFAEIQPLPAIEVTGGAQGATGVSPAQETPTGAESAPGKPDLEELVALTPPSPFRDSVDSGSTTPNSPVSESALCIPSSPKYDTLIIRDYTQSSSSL
T1 sequence (P23385 whole entry): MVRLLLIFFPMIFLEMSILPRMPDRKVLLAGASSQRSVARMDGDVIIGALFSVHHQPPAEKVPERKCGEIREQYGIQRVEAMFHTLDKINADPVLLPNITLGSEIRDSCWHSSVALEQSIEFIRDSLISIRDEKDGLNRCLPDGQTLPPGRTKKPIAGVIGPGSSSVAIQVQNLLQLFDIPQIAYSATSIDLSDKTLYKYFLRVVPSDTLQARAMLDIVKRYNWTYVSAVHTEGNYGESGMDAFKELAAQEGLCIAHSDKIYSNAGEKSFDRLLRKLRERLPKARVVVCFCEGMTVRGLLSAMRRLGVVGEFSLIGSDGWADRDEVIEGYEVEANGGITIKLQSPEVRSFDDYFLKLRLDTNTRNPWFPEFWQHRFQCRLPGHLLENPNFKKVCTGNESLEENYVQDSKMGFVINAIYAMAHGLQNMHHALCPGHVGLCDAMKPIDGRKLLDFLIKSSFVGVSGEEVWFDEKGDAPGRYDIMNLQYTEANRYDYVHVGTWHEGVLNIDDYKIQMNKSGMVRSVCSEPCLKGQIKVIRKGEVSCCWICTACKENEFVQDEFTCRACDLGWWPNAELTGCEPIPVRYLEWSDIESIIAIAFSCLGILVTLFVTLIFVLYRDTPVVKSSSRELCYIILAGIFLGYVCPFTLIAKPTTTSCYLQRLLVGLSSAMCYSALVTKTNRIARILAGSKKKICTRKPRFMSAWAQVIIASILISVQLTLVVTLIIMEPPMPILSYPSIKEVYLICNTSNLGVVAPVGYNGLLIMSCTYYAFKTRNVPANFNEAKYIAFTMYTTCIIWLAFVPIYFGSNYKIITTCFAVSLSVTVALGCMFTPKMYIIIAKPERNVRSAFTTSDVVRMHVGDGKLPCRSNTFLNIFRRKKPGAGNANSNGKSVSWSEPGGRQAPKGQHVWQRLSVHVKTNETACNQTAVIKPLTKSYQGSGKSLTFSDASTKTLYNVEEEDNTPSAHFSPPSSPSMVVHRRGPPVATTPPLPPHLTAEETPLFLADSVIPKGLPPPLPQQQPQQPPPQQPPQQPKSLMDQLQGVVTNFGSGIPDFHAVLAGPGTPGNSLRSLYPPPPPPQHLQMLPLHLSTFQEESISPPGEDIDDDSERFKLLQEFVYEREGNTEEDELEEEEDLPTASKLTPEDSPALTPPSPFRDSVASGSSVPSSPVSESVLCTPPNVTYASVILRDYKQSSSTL
Metabotropic glutamate receptor 5 (Rattus norvegicus), sequence (P31424 21-1203 limits assumed): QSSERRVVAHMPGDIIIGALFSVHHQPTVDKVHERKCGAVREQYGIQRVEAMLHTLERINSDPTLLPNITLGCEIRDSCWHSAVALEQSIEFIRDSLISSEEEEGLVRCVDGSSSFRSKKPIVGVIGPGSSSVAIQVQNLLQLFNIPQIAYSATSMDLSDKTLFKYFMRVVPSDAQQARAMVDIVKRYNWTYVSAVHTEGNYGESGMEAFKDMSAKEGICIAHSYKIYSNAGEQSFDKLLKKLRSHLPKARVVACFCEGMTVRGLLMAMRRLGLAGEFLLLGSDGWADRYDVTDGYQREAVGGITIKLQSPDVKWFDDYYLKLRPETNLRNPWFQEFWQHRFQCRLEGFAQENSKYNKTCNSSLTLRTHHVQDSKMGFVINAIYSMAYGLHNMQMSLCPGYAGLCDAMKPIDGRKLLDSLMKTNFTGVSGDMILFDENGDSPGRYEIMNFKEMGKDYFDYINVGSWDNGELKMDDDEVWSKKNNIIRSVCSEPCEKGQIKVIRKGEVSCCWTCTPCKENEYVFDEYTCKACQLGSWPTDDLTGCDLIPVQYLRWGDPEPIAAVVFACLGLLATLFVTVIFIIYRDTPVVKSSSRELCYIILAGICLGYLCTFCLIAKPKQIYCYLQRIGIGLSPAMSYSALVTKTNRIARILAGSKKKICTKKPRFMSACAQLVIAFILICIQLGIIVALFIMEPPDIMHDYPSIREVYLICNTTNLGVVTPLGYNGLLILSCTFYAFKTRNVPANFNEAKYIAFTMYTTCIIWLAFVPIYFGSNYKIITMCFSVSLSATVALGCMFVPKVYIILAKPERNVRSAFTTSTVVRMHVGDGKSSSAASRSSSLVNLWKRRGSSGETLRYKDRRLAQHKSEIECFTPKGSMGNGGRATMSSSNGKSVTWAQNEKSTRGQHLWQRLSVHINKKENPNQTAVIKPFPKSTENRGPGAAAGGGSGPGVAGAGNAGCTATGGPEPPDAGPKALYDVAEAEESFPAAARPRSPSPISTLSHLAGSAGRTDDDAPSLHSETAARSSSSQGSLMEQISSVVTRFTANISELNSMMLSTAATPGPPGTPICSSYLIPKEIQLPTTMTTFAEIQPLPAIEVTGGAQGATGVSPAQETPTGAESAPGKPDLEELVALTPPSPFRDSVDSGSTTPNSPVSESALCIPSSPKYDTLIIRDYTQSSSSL
Metabotropic glutamate receptor 1 (Homo sapiens, UniProt Q13255), sequence (Q13255 whole entry): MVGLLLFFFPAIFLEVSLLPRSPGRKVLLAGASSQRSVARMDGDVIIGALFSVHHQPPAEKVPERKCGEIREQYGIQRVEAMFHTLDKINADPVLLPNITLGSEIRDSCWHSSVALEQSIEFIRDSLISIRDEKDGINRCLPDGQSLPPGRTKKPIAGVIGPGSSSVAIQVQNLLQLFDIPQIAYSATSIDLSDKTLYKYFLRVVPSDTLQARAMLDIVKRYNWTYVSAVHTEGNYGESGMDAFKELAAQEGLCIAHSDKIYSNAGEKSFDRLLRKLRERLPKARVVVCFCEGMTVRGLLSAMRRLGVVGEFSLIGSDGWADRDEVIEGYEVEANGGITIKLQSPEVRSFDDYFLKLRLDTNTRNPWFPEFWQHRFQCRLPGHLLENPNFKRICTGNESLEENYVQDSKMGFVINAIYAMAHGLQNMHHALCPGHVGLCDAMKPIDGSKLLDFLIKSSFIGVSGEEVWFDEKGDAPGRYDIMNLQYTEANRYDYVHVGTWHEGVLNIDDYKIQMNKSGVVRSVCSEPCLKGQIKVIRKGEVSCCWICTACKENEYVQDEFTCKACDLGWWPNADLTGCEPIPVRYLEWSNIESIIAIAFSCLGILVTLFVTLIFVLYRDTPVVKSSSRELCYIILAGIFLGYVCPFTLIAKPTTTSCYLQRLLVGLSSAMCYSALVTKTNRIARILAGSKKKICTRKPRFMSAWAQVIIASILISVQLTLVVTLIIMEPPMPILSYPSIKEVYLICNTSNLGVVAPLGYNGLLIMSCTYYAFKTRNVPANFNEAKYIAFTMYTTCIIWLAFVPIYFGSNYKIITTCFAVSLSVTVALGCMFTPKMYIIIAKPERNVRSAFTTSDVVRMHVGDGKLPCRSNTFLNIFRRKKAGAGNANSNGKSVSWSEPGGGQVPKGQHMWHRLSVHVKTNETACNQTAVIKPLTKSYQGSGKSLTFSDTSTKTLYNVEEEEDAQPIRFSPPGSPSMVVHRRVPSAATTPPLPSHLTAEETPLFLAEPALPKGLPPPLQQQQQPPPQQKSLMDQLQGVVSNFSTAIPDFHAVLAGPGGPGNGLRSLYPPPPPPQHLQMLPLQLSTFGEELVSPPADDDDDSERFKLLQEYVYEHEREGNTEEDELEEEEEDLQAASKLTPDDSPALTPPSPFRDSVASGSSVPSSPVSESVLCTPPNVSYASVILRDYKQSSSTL

Ki [1] [µM]	Ratio Ki (Rattus norvegicus)	Ki [2] [µM]	IC50 [3] [µM]	Activity [4]	Ki [5] [µM]	solubility [6]	Compound
5.23	5.9	30.6					CC(C)(C)C(=O)/C=C/c1cnc2ccccc2c1
9.93		> 100	0.74				Cc1ccc2nc(Cl)c(/C=C/C(=O)c3cccs3)cc2c1
> 40		> 100	39.3				COc1ccc(C(=O)/C=C/c2cc3ccc(C)cc3nc2Cl)cc1
> 40			> 40				CCCCC1CCC(C(=O)Oc2ccc(C(C)=O)cc2)CC1 (configuration not stated)
> 40			> 40				COc1cc2c(cc1OC)C(Cc1ccccc1)=NC(C)(C)C2
36.2			10.6				CC(CC(=O)c1ccc2c(c1)OCCO2)c1ccccc1 (configuration not stated)
> 40			23.9				O=c1cc(-c2ccccc2)c2ccc(OCc3ccc(F)cc3)cc2o1
> 40			> 40				O=c1cc(-c2ccccc2)c2cc(Cl)c(OCc3ccc(F)cc3)cc2o1
> 40			> 40				CC(=O)c1ccc(OC(=O)c2ccc(-c3ccccc3)cc2)cc1
17.2		> 100	2.97				Cc1ccc2cc(/C=C/C(=O)c3cccs3)c(Cl)nc2c1
0.304	60.5	18.4					COc1ccc(C2CC2C(=O)C23CC4CC(CC(C4)C2)C3)cn1 (configuration not stated)
9.18		> 100	1.7				Cc1ccc2nc(Cl)c(/C=C/C(=O)c3ccccc3)cc2c1
> 100		> 100					O=C(/C=C/c1cnc2ccccc2c1)C1CC1
7.04	3.26	22.9					O=C(C1CC1c1cccnc1)C12CC3CC(CC(C3)C1)C2 (configuration not stated)
0.021	29.9	0.807					O=C(/C=C/c1cnc2ccccc2c1)C12CC3CC(CC(C3)C1)C2
0.641	9.72	6.23					O=C(/C=C/c1ccc2c(c1)OCCO2)C12CC3CC(CC(C3)C1)C2
0.294	17.5	5.15					COc1ccc(/C=C/C(=O)C23CC4CC(CC(C4)C2)C3)cc1C
> 40		> 100	8.5				Cc1cccc2cc(/C=C/C(=O)c3ccccc3)c(Cl)nc12
> 40			28.4				CCCCOc1ccc(-c2nnc(-c3ccc(-c4ccccc4)cc3)s2)cc1

Ki [1] [µM]	Ratio Ki (Rattus norvegicus)	Ki [2] [µM]	IC50 [3] [µM]	Activity [4]	Ki [5] [µM]	solubility [6]	Compound
> 40			15.3				Cc1ccc(C(=O)c2ccc(Oc3ccccc3)cc2)cc1C
> 40			> 40				CCn1c2ccccc2c2cc(/C=N/c3ccc(C)c(F)c3)ccc21
> 40		> 100	> 40				Cc1ccc2cc(/C=C/C(=O)c3c(C)coc3C)c(Cl)nc2c1
> 40			30				O=C(/C=C/c1ccc(Cl)cc1)c1ccc(Oc2ccccc2)cc1
> 40			> 40				COc1ccc(C(=O)/C=C/c2ccc(OC3CSC3)cc2)cc1
> 40			> 40				COc1ccc(-c2cc(C)nc(-c3ccc(OC)c(Br)c3)c2)cc1Br
> 40			> 40				CCCCCCOc1ccc(C(=O)Oc2ccc(C3CCCCC3)cc2)cc1
> 40			> 40				O=c1cc(-c2ccccc2)c2ccc(OCc3cccc(Oc4ccccc4)c3)cc2o1
> 40			> 40				CCOc1ccc(C(=O)/C=C/c2ccc(OCc3ccc(Cl)cc3Cl)cc2)cc1
0.137	> 730	> 100		inactive			O=C(C1CC1c1cnc2ccccc2c1)C12CC3CC(CC(C3)C1)C2 (configuration not stated)
> 40			> 40				COc1ccc(C(=O)c2ccc(C(=O)c3ccc(C)c(OC)c3)cc2)cc1C
> 40		> 100	20.5				COc1ccc(C(=O)/C=C/c2cc3cc(C)ccc3nc2Cl)cc1
> 40			23.9				CCCCCCc1cc2c3c(c(=O)oc2cc1OC)CCC3
> 40			> 40				CC(Oc1ccc2c(c1)oc(=O)c1ccccc12)c1ccccc1 (configuration not stated)
0.024	1160	27.8			0.11	Soluble	O=C(C1CC1c1ccc(N2CCOCC2)nc1)C12CC3CC(CC(C3)C1)C2 (configuration not stated)
> 40			22.5				CCCCCc1ccc(-c2ccc(OC(=O)C3CCC(CC)CC3)cc2)nc1 (configuration not stated)
> 40			> 40				O=C(c1ccc(Cl)cc1)c1ccc2c(c1)CCCCO2
> 40			> 40				O=C(c1ccccc1)c1ccc(/N=C/c2ccc(Br)cc2)cc1
